The values below come from ChEMBL document CHEMBL1153988 (J Med Chem, 2009).

For series [1], the system named is Mus musculus. Description: Anticonvulsant activity in ip dosed CF1 albino mouse assessed as protection against 44 mA-current-induced seizure by 6Hz psychomotor seizure test. The series is classed as functional. The method in brief: (§1)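 In the 6 Hz psychomotor seizure test, male CF no. 1 albino mice (18-25 g) received the compound ip in 0.5% methylcellulose. Stimulation was at 32 or 44 mA. Doses were varied to give 3-4 points between 0% and 100% protection, and ED50 with 95% confidence interval came from probit analysis.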

The species entered for series [2] is Mus musculus. The series is described as follows: Protective index, ratio of TD50 for CF1 albino mouse to ED50 for scMet-induced CF1 albino seizure mouse model. The format is functional. The method in brief: (§2)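 Ratio of TD50 to ED50 (MES or scMet) in male CF no. 1 mice (18-25 g) given ip doses in 0.5% methylcellulose. TD50 comes from minimal motor impairment: the dose was varied until four points lay between no impairment and all animals impaired. Both TD50 and ED50 were derived by probit analysis with 95% confidence intervals.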

The test system of series [3] is Mus musculus. Description: Anticonvulsant activity in ip dosed CF1 albino mouse assessed as protection against 32 mA current-induced seizure by 6Hz psychomotor seizure test. The format is functional. The method in brief:
as §1

Series [4] is filed under the species Mus musculus. The series is described as follows: Protective index, ratio of TD50 for CF1 albino mouse to ED50 for maximal electroshock-induced CF1 albino seizure mouse model. The series is classed as functional. In a few lines: as §2
In general terms: The maximal electroshock test induces tonic seizures with an electrical stimulus.

For series [5], the species on record is Mus musculus. Description: Protective index, ratio of TD50 for CF1 albino mouse to ED50 for 32 mA current-induced CF1 albino mouse seizure model. The format is functional. The method in brief: (§3)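 Protective index is the mouse TD50 (minimal motor impairment) divided by the 6 Hz test ED50 at 32 or 44 mA. Male CF no. 1 mice were dosed ip in 0.5% methylcellulose, and values came from probit analysis.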

Series [6] has as its system Mus musculus. Description: Anticonvulsant activity in ip dosed CF1 albino mouse assessed as protection against maximal electroshock-induced seizures. The series is classed as functional. In a few lines:
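Male CF no. 1 albino mice (18-25 g) were dosed ip in 0.5% methylcellulose and tested by maximal electroshock. Doses were varied to give 3-4 points between 0% and 100% protection. ED50 with 95% confidence interval came from probit analysis.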

The species named for series [7] is Rattus norvegicus. The series is described as follows: Protective index, ratio of TD50 for albino Sprague-Dawley rat to ED50 for scMet-induced albino Sprague-Dawley rat seizure model. The format is functional. The method in brief:
(§4)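 Protective index is the rat TD50 (minimal motor impairment) divided by the ED50 in the MES or sc pentylenetetrazol test. Male Sprague-Dawley rats were dosed orally in 0.5% methylcellulose, and both values came from probit analysis.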

Series [8] has as its system Rattus norvegicus. Description: Anticonvulsant activity in po dosed albino Sprague-Dawley rat assessed as protection against maximal electroshock-induced seizures. The format is functional.
The subject of series [9] is Rattus norvegicus. The series is described as follows: Anticonvulsant activity in po dosed albino Sprague-Dawley rat assessed as protection against scMet-induced seizures. The series is classed as functional. The method in brief: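 Male Sprague-Dawley albino rats (100-150 g) were dosed orally in 0.5% methylcellulose and tested by MES or by sc pentylenetetrazol (2.82% in 0.9% saline). Doses were varied to give 3-4 points between 0% and 100% protection. ED50 and 95% confidence intervals came from probit analysis.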

The subject of series [10] is Mus musculus. The series is described as follows: Anticonvulsant activity in ip dosed CF1 albino mouse assessed as protection against scMet-induced seizures. The format is functional. In a few lines: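 Adult male CF no. 1 albino mice (18-25 g) dosed ip with compound suspended in 0.5% methylcellulose (0.01 mL/g body weight). Seizures were induced by subcutaneous pentylenetetrazol, given as a 0.85% solution in 0.9% saline. ED50 was found by varying the dose to give 3-4 points between 0% and 100% protection, then probit analysis with 95% confidence intervals.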

For series [11], the species on record is Rattus norvegicus. Description: Protective index, ratio of TD50 for albino Sprague-Dawley rat to ED50 for maximal electroshock-induced albino Sprague-Dawley rat seizure model. The series is classed as functional. The method in brief:
as §4

Series [12] is described as follows: Neurotoxicity in po dosed albino Sprague-Dawley rat assessed as minimal motor impairment. The settings on record: in vivo. The series is classed as toxicity, organism-based. The method in brief:
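Rats: male Sprague-Dawley (100-150 g), oral dosing in 0.5% methylcellulose. Doses were varied to give four points between no minimal motor impairment and all animals impaired. TD50 and 95% confidence intervals came from probit analysis.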

Series [13] concerns Mus musculus. The series is described as follows: Neurotoxicity in ip dosed CF1 albino mouse assessed as minimal motor impairment. The series is classed as toxicity, organism-based. The settings on record: mouse, in vivo. In a few lines:
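Mice: male CF no. 1 albino (18-25 g), ip dosing in 0.5% methylcellulose. Minimal motor impairment was scored, with doses varied to give four points between no impairment and all animals impaired.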

The species named for series [14] is Mus musculus. Description: Protective index, ratio of TD50 for CF1 albino mouse to ED50 for 44 mA-current-induced CF1 albino mouse seizure model. The format is functional. In a few lines: as §3

Molecules are shown by their SMILES.

The term ED50 denotes the midpoint of the dose-response relation. As a reminder, the TD50 is the 50% point of the dose-response relation for the toxic effect studied.

Turning to `CCCC(CCC)C(N)=O` [VALPROMIDE], the median effective dose (ED50) with Mus musculus [1] worked out at 66 mg/kg; in the series on Mus musculus [3], 57 mg/kg; in the series with Mus musculus [6] it was 56 mg/kg; in the series with Rattus norvegicus [8] it was 32 mg/kg; in the series with Rattus norvegicus [9], 59 mg/kg; in the series on Mus musculus [10], 55 mg/kg. Further, the ED50 in the series with Mus musculus [13] came to 81 mg/kg. Also, the PI in the series filed under Mus musculus [2] came out at 1.5; in the series filed under Mus musculus [4], 1.4; in the series filed under Mus musculus [5], 1.4; in the series filed under Rattus norvegicus [7], 1.5; in the series filed under Rattus norvegicus [11] it was 2.7; in the series filed under Mus musculus [14] it was 1.2. In addition, the TD50 in [12] was 87 mg/kg.
